Measured values taken from ChEMBL document CHEMBL3526048, “In vitro metabolism of rivoglitazone, a novel peroxisome proliferator-activated receptor γ agonist, in rat, monkey, and human liver microsomes and freshly isolated hepatocytes” (Drug Metab Dispos, 2011).

Columns and labels:
[1] = Drug metabolism in rat hepatocytes assessed as formation of (2S,3S,4S,5R,6R)-3,4,5-trihydroxy-6-(5-(4-((6-methoxy-1-methyl-1H-benzo[d]imidazol-2-yl)methoxy)benzyl)-2,4-dioxothiazolidin-3-yl)tetrahydro-2H-pyran-2-carboxylic acid at 30 uM after 3 hrs by radio-HPLC/LC-MS/MS analysis in presence of UDPGA and UDPGA/SAM; assay type: ADME, cell-based, Hepatocyte
[2] = Drug metabolism in monkey hepatocytes assessed as formation of 2-((4-((2,4-dioxothiazolidin-5-yl)methyl)phenoxy)methyl)-1-methyl-1H-benzo[d]imidazol-6-yl hydrogen sulfate at 30 uM after 3 hrs by radio-HPLC/LC-MS/MS analysis; settings: cynomolgus monkey
[3] = Drug metabolism in monkey hepatocytes assessed as formation of 2-mercapto-3-(4-((6-methoxy-1-methyl-1H-benzo[d]imidazol-2-yl)methoxy)phenyl)propanoic acid at 30 uM after 3 hrs by radio-HPLC/LC-MS/MS analysis in presence of UDPGA, UDPGA/SAM and NADPH-generating system; settings: cynomolgus monkey
[4] = Drug metabolism in human hepatocytes assessed as formation of 5-(4-((6-hydroxy-1-methyl-1H-benzo[d]imidazol-2-yl)methoxy)benzyl)thiazolidine-2,4-dione at 30 uM after 3 hrs by radio-HPLC/LC-MS/MS analysis in presence of NADPH-generating system and NADPH-generating system/SAM; assay type: ADME, cell-based, Hepatocyte
Cytochrome P450 3A4 = Cytochrome P450 3A4 (Homo sapiens, UniProt P08684); experiment: Activity of human CYP3A4 expressed in microsomes isolated from baculovirus infected insect cell assessed as enzyme-mediated 2-hydroxy-3-(4-((6-methoxy-1-methyl-1H-benzo[d]imidazol-2-yl)methoxy)phenyl)propanamide formation at 20 uM after 2 hrs by radio-HPLC/LC-MS/MS analysis in presence of NADPH-generating system and NADPH-generating system/SAM; assay type: ADME
Chain of Cytochrome P450 3A4 (P08684 whole entry): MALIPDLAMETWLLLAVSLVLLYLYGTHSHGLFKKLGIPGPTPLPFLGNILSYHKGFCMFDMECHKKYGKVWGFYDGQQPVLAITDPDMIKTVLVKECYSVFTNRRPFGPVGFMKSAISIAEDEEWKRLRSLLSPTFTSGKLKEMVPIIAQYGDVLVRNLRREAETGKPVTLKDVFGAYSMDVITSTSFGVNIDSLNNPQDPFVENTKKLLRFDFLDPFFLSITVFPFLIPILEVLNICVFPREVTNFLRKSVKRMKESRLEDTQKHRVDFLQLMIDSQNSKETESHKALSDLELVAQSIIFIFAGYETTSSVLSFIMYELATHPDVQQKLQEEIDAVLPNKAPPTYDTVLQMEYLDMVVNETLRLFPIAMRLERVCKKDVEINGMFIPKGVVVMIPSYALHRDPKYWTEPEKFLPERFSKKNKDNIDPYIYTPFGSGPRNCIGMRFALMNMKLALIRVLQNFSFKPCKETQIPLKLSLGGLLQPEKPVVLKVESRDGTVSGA

Liver microsome = experiment: Drug metabolism in human liver microsomes assessed as formation of 3-(4-((6-methoxy-1-methyl-1H-benzo[d]imidazol-2-yl)methoxy)phenyl)-2-(methylsulfinyl)propanamide at 20 uM after 2 hrs by radio-HPLC/LC-MS/MS analysis in presence of NADPH-generating system/SAM; assay type: ADME
[5] = target: T1, UDP-glucuronosyltransferase 2B17 (Homo sapiens, UniProt O75795); experiment: Activity of human UGT2B17 expressed in microsomes isolated from baculovirus infected insect cell assessed as enzyme-mediated (2S,3S,4S,5R,6R)-6-((1-carboxy-2-(4-((6-methoxy-1-methyl-1H-benzo[d]imidazol-2-yl)methoxy)phenyl)ethylthio)carbonylamino)-3,4,5-trihydroxytetrahydro-2H-pyran-2-carboxylic acid formation at 20 uM after 4 hrs by radio-HPLC/LC-MS/MS analysis in presence of UDPGA; assay type: ADME
T1 sequence (O75795 whole entry): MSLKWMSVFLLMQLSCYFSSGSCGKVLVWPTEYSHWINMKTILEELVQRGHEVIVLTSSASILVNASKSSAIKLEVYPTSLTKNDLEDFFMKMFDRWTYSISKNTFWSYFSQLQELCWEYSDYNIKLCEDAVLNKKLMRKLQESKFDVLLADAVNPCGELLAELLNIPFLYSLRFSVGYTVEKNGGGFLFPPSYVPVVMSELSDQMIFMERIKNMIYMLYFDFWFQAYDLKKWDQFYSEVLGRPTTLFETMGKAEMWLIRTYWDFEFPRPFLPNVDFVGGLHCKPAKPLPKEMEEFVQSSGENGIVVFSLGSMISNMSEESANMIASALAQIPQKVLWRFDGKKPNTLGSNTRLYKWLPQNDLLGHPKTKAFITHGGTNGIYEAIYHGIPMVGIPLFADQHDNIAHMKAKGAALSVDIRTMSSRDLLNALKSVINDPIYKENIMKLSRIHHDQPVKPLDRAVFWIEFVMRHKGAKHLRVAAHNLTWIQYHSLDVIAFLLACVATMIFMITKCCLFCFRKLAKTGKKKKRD

[6] = target: T2, UDP-glucuronosyltransferase 1A3 (Homo sapiens, UniProt P35503); experiment: Activity of human UGT1A3 expressed in microsomes isolated from baculovirus infected insect cell assessed as enzyme-mediated 2-((4-((2,4-dioxothiazolidin-5-yl)methyl)phenoxy)methyl)-1-methyl-1H-benzo[d]imidazol-6-yl hydrogen sulfate formation at 20 uM after 4 hrs by radio-HPLC/LC-MS/MS analysis; assay type: ADME
T2 sequence (P35503 whole entry): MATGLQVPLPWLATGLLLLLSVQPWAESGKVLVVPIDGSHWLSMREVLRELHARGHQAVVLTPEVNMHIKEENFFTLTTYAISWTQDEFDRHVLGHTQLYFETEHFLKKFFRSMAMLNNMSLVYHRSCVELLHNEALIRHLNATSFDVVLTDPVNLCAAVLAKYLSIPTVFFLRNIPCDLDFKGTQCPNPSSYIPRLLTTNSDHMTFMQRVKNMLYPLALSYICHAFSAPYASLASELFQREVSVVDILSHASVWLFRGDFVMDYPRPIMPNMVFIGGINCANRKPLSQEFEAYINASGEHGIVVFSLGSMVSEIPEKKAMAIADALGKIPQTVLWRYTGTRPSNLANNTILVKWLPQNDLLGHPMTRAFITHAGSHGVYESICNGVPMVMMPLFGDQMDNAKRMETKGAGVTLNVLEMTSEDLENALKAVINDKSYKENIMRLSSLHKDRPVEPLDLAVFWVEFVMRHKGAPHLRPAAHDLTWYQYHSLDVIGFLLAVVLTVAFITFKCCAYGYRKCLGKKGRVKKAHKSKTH
In short: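 Alamethicin (50 μg/mg protein, 15 min on ice) pretreated expressed human UGT microsomes (1 mg/ml protein) from baculovirus-infected insect cells. Incubation with [¹⁴C]rivoglitazone (20 μM) in 100 mM Tris-HCl (pH 7.5) with 10 mM MgCl₂, started by 5 mM UDPGA, 4 h at 37°C with shaking. UGT insect-cell control supersomes were run alongside. Acetonitrile stop, concentrated supernatant analysed by radio-HPLC, LC-MS and LC-MS/MS.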

Cytochrome P450 2D6 = Cytochrome P450 2D6 (Homo sapiens, UniProt P10635); experiment: Activity of human CYP2D6 expressed in microsomes isolated from baculovirus infected insect cell assessed as enzyme-mediated compound formation treated with [14C]-rivoglitazone at 20 uM after 2 hrs by radio-HPLC/LC-MS/MS analysis in presence of NADPH-generating system; assay type: ADME
Chain of Cytochrome P450 2D6 (P10635 whole entry): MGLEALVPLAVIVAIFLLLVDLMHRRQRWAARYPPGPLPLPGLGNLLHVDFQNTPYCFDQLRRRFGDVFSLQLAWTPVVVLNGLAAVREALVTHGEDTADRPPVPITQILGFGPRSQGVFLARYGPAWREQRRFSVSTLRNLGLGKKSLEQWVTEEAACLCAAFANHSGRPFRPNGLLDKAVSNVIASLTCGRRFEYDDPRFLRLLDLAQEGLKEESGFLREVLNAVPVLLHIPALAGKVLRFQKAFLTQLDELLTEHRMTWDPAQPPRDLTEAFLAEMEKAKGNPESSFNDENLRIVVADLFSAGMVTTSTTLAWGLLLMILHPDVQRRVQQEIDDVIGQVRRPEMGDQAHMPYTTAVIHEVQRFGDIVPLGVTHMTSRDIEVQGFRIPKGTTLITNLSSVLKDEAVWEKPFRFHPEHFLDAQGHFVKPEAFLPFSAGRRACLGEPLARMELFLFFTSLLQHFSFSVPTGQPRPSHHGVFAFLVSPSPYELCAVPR
In short: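 Baculovirus-insect-cell microsomes expressing the human CYP (1 mg/ml protein) were incubated with [14C]rivoglitazone (20 μM) in 50 mM potassium phosphate (pH 7.4) or 100 mM Tris-HCl (pH 7.5) with an NADPH-generating system (2 mM NADP+, 20 mM glucose 6-phosphate, 2 units/ml G6PDH, 10 mM MgCl2) for 2 h at 37°C. Insect-cell control supersomes served as the control. Reactions were stopped with acetonitrile, and the concentrated supernatants were analysed by radio-HPLC, LC-MS and LC-MS/MS.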

Cytochrome P450 2C19 = Cytochrome P450 2C19 (Homo sapiens, UniProt P33261); experiment: Activity of human CYP2C19 expressed in microsomes isolated from baculovirus infected insect cell assessed as enzyme-mediated compound formation treated with [14C]-rivoglitazone at 20 uM after 2 hrs by radio-HPLC/LC-MS/MS analysis in presence of NADPH-generating system; assay type: ADME
Chain of Cytochrome P450 2C19 (P33261 whole entry): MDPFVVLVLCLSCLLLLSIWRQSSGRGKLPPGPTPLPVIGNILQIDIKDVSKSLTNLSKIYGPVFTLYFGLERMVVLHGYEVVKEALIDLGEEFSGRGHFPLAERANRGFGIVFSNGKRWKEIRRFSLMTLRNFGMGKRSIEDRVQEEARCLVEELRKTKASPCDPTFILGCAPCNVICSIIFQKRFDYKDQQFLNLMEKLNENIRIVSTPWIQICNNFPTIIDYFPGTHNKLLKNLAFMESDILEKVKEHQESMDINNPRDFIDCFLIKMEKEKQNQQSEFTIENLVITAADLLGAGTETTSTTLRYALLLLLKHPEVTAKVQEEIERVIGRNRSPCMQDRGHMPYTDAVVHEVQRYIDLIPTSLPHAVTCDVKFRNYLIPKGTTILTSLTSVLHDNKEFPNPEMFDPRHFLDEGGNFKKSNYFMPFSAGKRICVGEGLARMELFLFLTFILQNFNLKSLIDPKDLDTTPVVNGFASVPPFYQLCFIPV
In short: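 Baculovirus/insect-cell microsomes expressing single human CYPs, 1 mg/ml protein, with 50 mM potassium phosphate (pH 7.4) or 100 mM Tris-HCl (pH 7.5). NADPH-generating system: 2 mM NADP⁺, 20 mM glucose 6-phosphate, 2 units/ml G6PDH, 10 mM MgCl₂. [¹⁴C]rivoglitazone at 20 μM, 2 h at 37°C with shaking. Control used insect-cell control supersomes. Stopped with acetonitrile; supernatant concentrated under nitrogen; metabolites analysed by radio-HPLC, LC-MS and LC-MS/MS.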

Drug metabolism [1]	Drug metabolism [2]	Drug metabolism [3]	Drug metabolism [4]	Drug metabolism (Cytochrome P450 3A4)	Drug metabolism (Liver microsome)	Drug metabolism [5]	Drug metabolism [6]	Drug metabolism (Cytochrome P450 2D6)	Drug metabolism (Cytochrome P450 2C19)	SMILES
metabolite_detected	metabolite_detected	metabolite_not_detected	metabolite_detected	metabolite_detected	metabolite_detected	metabolite_not_detected	metabolite_not_detected			COc1ccc2nc(COc3ccc(C[14CH]4SC(=O)NC4=O)cc3)n(C)c2c1.Cl (racemic)
								metabolite_detected	metabolite_detected	COc1ccc2nc(COc3ccc(CC(S)C(=O)O)cc3)n(C)c2c1 (stereo not given)
